Results: ChEMBL document CHEMBL1157639, “Identification of inhibitors of drug-resistant Candida albicans strains from a library of bicyclic peptidomimetic compounds” (2010)

What was measured:
Format in all cases: functional, Vagina
Candida albicans [1] = test: Antifungal activity against pharmacoresistant Candida albicans AIDS68 infected in Wistar rat estrogen-dependent fungal vaginitis model assessed as fungal burden at 10 ug administered intravaginally 24 hrs after fungal infection measured on day 2 after infection
Outline: (§1)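 Oophorectomized female Wistar rats (80-100 g) got 0.5 mg estradiol benzoate s.c. Six days later they were inoculated intravaginally with >10⁷ YPD-grown yeast cells (28 °C, washed, hemocytometer-counted) in 0.1 mL saline. Treatment was given intravaginally at 1, 24 and 48 h post-challenge. Burden was counted by culturing 100 μL vaginal fluid on Sabouraud-chloramphenicol (50 μg/mL) agar, as CFU/mL ×1000, through day 28.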

Candida albicans [2] = test: Antifungal activity against pharmacoresistant Candida albicans AIDS68 infected in Wistar rat estrogen-dependent fungal vaginitis model assessed as fungal burden at 10 ug administered intravaginally 48 hrs after fungal infection measured on day 21 after infection; outline: as §1
Candida albicans [3] = test: Antifungal activity against pharmacoresistant Candida albicans AIDS68 infected in Wistar rat estrogen-dependent fungal vaginitis model assessed as fungal burden at 10 ug administered intravaginally 1 hr after fungal infection measured within 1 day of infection; outline: as §1
Candida albicans [4] = test: Antifungal activity against pharmacoresistant Candida albicans AIDS68 infected in Wistar rat estrogen-dependent fungal vaginitis model assessed as fungal burden at 10 ug administered intravaginally 48 hrs after fungal infection measured on day 7 after infection; outline: as §1
Candida albicans [5] = test: Antifungal activity against pharmacoresistant Candida albicans AIDS68 infected in Wistar rat estrogen-dependent fungal vaginitis model assessed as fungal burden at 10 ug administered intravaginally 48 hrs after fungal infection measured on day 14 after infection; outline: as §1
Candida albicans [6] = test: Antifungal activity against pharmacoresistant Candida albicans AIDS68 infected in Wistar rat estrogen-dependent fungal vaginitis model assessed as fungal burden at 10 ug administered intravaginally 48 hrs after fungal infection measured on day 5 after infection; outline: as §1
Candida albicans [7] = test: Antifungal activity against pharmacoresistant Candida albicans AIDS68 infected in Wistar rat estrogen-dependent fungal vaginitis model assessed as fungal burden at 10 ug administered intravaginally 48 hrs after fungal infection measured on day 28 after infection; outline: as §1
Candida albicans [8] = test: Antifungal activity against Candida albicans SA40 infected in Wistar rat estrogen-dependent fungal vaginitis model assessed as fungal burden at 10 ug administered intravaginally 1 hr after fungal infection measured within 1 day of infection; outline: as §1
Candida albicans [9] = test: Antifungal activity against Candida albicans SA40 infected in Wistar rat estrogen-dependent fungal vaginitis model assessed as fungal burden at 10 ug administered intravaginally 48 hrs after fungal infection measured on day 7 after infection; outline: as §1
Candida albicans [10] = test: Antifungal activity against Candida albicans SA40 infected in Wistar rat estrogen-dependent fungal vaginitis model assessed as fungal burden at 10 ug administered intravaginally 1 hr after fungal infection measured on day 1 after infection; outline: as §1
Candida albicans [11] = test: Antifungal activity against Candida albicans SA40 infected in Wistar rat estrogen-dependent fungal vaginitis model assessed as fungal burden at 10 ug administered intravaginally 24 hrs after fungal infection measured on day 2 after infection; outline: as §1
Candida albicans [12] = test: Antifungal activity against Candida albicans SA40 infected in Wistar rat estrogen-dependent fungal vaginitis model assessed as fungal burden at 10 ug administered intravaginally 48 hrs after fungal infection measured on day 21 after infection; outline: as §1
Candida albicans [13] = test: Antifungal activity against pharmacoresistant Candida albicans AIDS68 infected in Wistar rat estrogen-dependent fungal vaginitis model assessed as fungal burden at 10 ug administered intravaginally 1 hr after fungal infection measured on day 1 after infection; outline: as §1
Candida albicans [14] = test: Antifungal activity against Candida albicans SA40 infected in Wistar rat estrogen-dependent fungal vaginitis model assessed as fungal burden at 10 ug administered intravaginally 48 hrs after fungal infection measured on day 14 after infection; outline: as §1
Candida albicans [15] = test: Antifungal activity against Candida albicans SA40 infected in Wistar rat estrogen-dependent fungal vaginitis model assessed as fungal burden at 10 ug administered intravaginally 48 hrs after fungal infection measured on day 28 after infection; outline: as §1
Candida albicans [16] = test: Antifungal activity against Candida albicans SA40 infected in Wistar rat estrogen-dependent fungal vaginitis model assessed as fungal burden at 10 ug administered intravaginally 48 hrs after fungal infection measured on day 5 after infection; outline: as §1

With OC(Cn1cncn1)(Cn1cncn1)c1ccc(F)cc1F [FLUCONAZOLE] the Activity (Candida albicans [1]) was 93 ×10³ CFU/ml, the Activity (Candida albicans [2]) was 11.7 ×10³ CFU/ml and the Activity (Candida albicans [3]) was >100 ×10³ CFU/ml. It also gave an Activity (Candida albicans [4]) of 44 ×10³ CFU/ml, an Activity (Candida albicans [5]) of 18.7 ×10³ CFU/ml and an Activity (Candida albicans [6]) of 61 ×10³ CFU/ml. It also gave an Activity (Candida albicans [7]) of 0 ×10³ CFU/ml, an Activity (Candida albicans [8]) of 100 ×10³ CFU/ml and an Activity (Candida albicans [9]) of 11.7 ×10³ CFU/ml. For the same compound, the Activity (Candida albicans [10]) was 53.5 ×10³ CFU/ml, the Activity (Candida albicans [11]) was 49.7 ×10³ CFU/ml and the Activity (Candida albicans [12]) was 1.25 ×10³ CFU/ml. It also gave an Activity (Candida albicans [13]) of 100 ×10³ CFU/ml, an Activity (Candida albicans [14]) of 5 ×10³ CFU/ml and an Activity (Candida albicans [15]) of 0 ×10³ CFU/ml. For the same compound, the Activity (Candida albicans [16]) was 25.7 ×10³ CFU/ml.
